≈ marks a conversion by molar mass, not a printed value.
Key:
Vero [1] = assay: In vitro minimum drug concentration that inhibited herpes simplex virus type 1 (E-377 strain) virus-induced cytopathogenic effects by 50% in vero cells; assay type: functional; conditions: Chlorocebus sabaeus, read-out: ID50 (the source's name)
Outline: (§1)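 CPE inhibition assay with HSV-1 strain E-377 replicating in Vero cells. ID50 is the minimum concentration (μg/mL) inhibiting CPE by 50%, from regression with semilog curve fitting. MTC is the minimum concentration (μg/mL) giving any cytotoxicity. TI is MTC divided by ID50.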

Vero [2] = assay: Minimum concentration (ug/mL) for in vitro antiviral activity against herpes simplex virus type 1 (E-377 strain) in Vero host cell cultures; assay type: functional, Chlorocebus sabaeus; outline: as §1
Vero [3] = assay: In vitro antiviral activity against herpes simplex virus type 1 (E-377 strain) in Vero host cell cultures; assay type: functional, Chlorocebus sabaeus; outline: as §1
Vero [4] = assay: In vitro antiviral activity against herpes simplex virus type 1 (E-377 strain) in Vero host cell cultures (MTC/ID50); assay type: functional, Chlorocebus sabaeus; outline: as §1
MDCK [5] = assay: In vitro antiviral activity against influenza virus (type A0/PR/8/34) in Madin-Darby canine kidney (MDCK) host cell cultures; assay type: functional, Canis lupus familiaris
MDCK [6] = assay: In vitro antiviral activity against influenza virus (type A0/PR/8/34) in Madin-Darby canine kidney (MDCK) host cell cultures (MTC/ID50); assay type: functional, Canis lupus familiaris
Outline: (§2)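 MDCK host cell cultures infected with influenza A0/PR/8/34, scored for inhibition of virus-induced cytopathogenic effect (CPE). ID50 is the minimum drug concentration (μg/mL) that cut CPE by 50%, from semilog regression curve fitting. MTC is the minimum concentration (μg/mL) at which any cytotoxicity was seen. Therapeutic index is MTC divided by ID50.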

MDCK [7] = assay: In vitro minimum drug concentration that inhibited the influenza virus-induced cytopathogenic effects by 50% in Madin-Darby canine kidney (MDCK) host cell cultures; assay type: functional; conditions: Canis lupus familiaris, read-out: ID50 (the source's name); outline: as §2
MDCK [8] = assay: Minimum concentration (ug/mL) for in vitro antiviral activity against influenza virus (type A0/PR/8/34) in Madin-Darby canine kidney (MDCK) host cell cultures; assay type: functional, Canis lupus familiaris; outline: as §2
P388 [9] = assay: In vitro inhibition against P-388 mouse leukemia cells using growth inhibition assay at the concentration of 12.5 ug/mL; assay type: functional
Outline: (§3)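 P-388 mouse leukemia cells in culture, by the National Cancer Institute protocol. Tested at 6.25-100 μg/mL and reported as percent growth inhibition. Carbocyclic adenosine is the positive control.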

P388 [10] = assay: In vitro inhibition against P-388 mouse leukemia cells using growth inhibition assay at the concentration of 6.25 ug/mL; assay type: functional; outline: as §3
P388 [11] = assay: In vitro inhibition against P-388 mouse leukemia cells using growth inhibition assay at the concentration of 25 ug/mL; assay type: functional; outline: as §3
P388 [12] = assay: In vitro inhibition against P-388 mouse leukemia cells using growth inhibition assay at the concentration of 100 ug/mL; assay type: functional; outline: as §3
P388 [13] = assay: In vitro inhibition against P-388 mouse leukemia cells using growth inhibition assay at the concentration of 50 ug/mL; assay type: functional; outline: as §3
MRC5 = assay: Effect of compound treatment on yields of human cytomegalovirus (HCMV) in MRC5 (human diploid embryonic lung cells) monolayer cultures at the concentration of 32 uM; assay type: functional
Outline: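 Virus yield reduction assay with HCMV strain Ad169, passaged, titrated and assayed in MRC5 human diploid embryonic lung cells. Virus yields are read as PFU. Includes a virus control and a DHPG positive control.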

SMILES	MTC (Vero [2]) [µg/mL]	Virus rating (Vero [3])	Virus rating (MDCK [5])	inhibition at 12.5 µg/mL (P388 [9]) [%]	inhibition at 6.25 µg/mL (P388 [10]) [%]	inhibition at 25 µg/mL (P388 [11]) [%]	inhibition at 100 µg/mL (P388 [12]) [%]	inhibition at 50 µg/mL (P388 [13]) [%]	further results
Nc1nc2c(ncn2COCCO)c(=O)[nH]1 [ACYCLOVIR]	>255.2	6.2							IC50 (Vero [1]): 0.9 µg/mL (≈ 4 µM); Therapeutic index (Vero [4]): >240.3
NC(=O)c1ncn([C@@H]2O[C@H](CO)[C@@H](O)[C@H]2O)n1 [RIBAVIRIN]			3.4						Therapeutic index (MDCK [6]): 10.3; IC50 (MDCK [7]): 3.1 µg/mL (≈ 12.7 µM); MTC (MDCK [8]): 32 µg/mL
Nc1nc(N)c2nnn(C3CC(CO)C(O)C3O)c2n1 (stereo unspecified)	>294.8	0	0	0	0	12.2	58.4	31.5	
Nc1nc(Cl)c2ncn(C3CC(CO)C(O)C3O)c2n1 (stereo unspecified)	299.7	0	0	0	0	0	2.8	0	
Nc1nc2c(ncn2COC(CO)CO)c(=O)[nH]1 [GANCICLOVIR]									HCMV yield (MRC5): 2.4 log10 pfu/mL; HCMV yield reduction (MRC5): 3 log10 pfu/mL

Reference: ChEMBL document CHEMBL1125060, “Synthesis and biological evaluation of carbocyclic analogues of lyxofuranosides of 2-amino-6-substituted-purines and 2-amino-6-substituted-8-azapurines” (1990)
